Test results from ChEMBL document CHEMBL4811225 (J Med Chem, 2021).
Where a SMILES comes first, the peptide text is derived from it. Bridges are numbered along the chain shown (N, C = ends).

Tests used:
[1] = target: Neuronal acetylcholine receptor; alpha4/beta2 (Homo sapiens, UniProt P17787+P43681); experiment: Inhibition of human alpha4beta2 nAChR expressed in Xenopus laevis oocytes assessed as inhibition of acetylcholine-induced current response by two-electrode voltage-clamp method; format: cell-based, Oocyte
Chain of Neuronal acetylcholine receptor; alpha4/beta2 (P17787 whole entry, the tested form may be a part): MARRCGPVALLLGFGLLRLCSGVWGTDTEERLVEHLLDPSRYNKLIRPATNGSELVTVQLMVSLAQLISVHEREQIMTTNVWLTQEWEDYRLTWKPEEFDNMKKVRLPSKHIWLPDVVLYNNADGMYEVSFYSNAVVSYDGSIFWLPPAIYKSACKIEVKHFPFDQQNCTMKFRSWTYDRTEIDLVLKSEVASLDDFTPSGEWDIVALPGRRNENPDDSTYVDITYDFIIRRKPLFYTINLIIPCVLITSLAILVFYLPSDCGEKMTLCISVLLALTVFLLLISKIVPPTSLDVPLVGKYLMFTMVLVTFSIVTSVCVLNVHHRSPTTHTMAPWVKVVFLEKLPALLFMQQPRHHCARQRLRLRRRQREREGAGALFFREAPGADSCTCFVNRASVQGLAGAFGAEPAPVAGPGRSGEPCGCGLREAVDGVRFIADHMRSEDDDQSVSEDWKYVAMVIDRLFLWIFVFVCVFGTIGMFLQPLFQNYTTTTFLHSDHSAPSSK
Chain of Neuronal acetylcholine receptor; alpha4/beta2 (P43681 whole entry, the tested form may be a part): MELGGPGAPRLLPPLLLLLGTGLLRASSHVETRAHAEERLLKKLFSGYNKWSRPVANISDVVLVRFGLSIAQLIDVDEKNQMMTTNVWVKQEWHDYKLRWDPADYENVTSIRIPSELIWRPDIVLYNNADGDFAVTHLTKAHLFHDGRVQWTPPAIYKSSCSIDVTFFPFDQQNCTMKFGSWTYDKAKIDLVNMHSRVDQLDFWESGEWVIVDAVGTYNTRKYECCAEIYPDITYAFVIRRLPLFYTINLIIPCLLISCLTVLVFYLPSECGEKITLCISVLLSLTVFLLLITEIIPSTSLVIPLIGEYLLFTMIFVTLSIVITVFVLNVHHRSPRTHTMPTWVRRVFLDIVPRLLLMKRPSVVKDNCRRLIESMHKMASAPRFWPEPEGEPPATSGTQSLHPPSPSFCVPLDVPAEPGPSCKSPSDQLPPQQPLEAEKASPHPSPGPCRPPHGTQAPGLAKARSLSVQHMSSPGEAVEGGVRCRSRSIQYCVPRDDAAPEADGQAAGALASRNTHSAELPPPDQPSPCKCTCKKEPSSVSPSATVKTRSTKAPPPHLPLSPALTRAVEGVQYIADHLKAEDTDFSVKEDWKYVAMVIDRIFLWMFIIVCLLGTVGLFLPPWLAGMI
Method in brief: (§1)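 Two-electrode voltage clamp of stage IV–V oocytes 1–5 days after equal-ratio cRNA injection; ACh 100 μM (β2-containing subtypes, α9α10), 1 s every 60 s in frog saline. Peptide perfused up to 1 μM, responses normalized to mean of three control responses; above 1 μM, 5 min static bath. IC50 with 95% CI; n = oocytes.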

[2] = target: Neuronal acetylcholine receptor; alpha2/beta4 (Rattus norvegicus, UniProt P12389+P12392); experiment: Inhibition of rat alpha2beta4 nAChR expressed in Xenopus laevis oocytes assessed as inhibition of acetylcholine-induced current response by two-electrode voltage-clamp method; format: cell-based, Oocyte
Chain of Neuronal acetylcholine receptor; alpha2/beta4 (P12389 whole entry, the tested form may be a part): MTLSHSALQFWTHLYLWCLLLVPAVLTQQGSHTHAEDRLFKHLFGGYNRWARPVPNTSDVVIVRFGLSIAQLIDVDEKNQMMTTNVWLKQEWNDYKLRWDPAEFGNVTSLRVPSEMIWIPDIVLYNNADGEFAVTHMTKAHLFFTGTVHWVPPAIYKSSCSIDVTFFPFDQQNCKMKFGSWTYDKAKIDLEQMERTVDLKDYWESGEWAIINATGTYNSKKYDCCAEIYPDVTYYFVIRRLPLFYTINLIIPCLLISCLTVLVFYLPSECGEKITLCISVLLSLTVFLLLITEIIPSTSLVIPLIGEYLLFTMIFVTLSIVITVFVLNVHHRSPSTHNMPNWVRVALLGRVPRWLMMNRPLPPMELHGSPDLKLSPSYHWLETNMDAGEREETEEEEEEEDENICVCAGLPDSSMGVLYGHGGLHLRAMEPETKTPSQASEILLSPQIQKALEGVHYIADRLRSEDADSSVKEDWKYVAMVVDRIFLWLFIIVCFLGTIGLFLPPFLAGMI
Chain of Neuronal acetylcholine receptor; alpha2/beta4 (P12392 whole entry, the tested form may be a part): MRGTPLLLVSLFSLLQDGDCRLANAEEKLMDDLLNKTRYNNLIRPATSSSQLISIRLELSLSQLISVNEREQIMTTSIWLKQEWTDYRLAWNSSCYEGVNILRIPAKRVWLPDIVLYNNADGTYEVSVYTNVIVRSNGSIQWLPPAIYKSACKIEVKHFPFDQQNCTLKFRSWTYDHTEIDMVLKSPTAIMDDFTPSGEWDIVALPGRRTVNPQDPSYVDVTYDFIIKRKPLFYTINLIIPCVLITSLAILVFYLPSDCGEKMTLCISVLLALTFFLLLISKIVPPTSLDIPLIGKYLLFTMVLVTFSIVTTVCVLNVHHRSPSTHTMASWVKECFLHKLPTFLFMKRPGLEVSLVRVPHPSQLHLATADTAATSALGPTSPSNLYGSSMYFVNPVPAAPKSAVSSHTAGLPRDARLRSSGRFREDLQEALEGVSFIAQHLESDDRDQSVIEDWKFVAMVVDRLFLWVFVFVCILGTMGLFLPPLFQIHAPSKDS
Method in brief: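 TEVC on stage IV–V oocytes 1–5 days after equal-ratio cRNA injection (α2β4, α3β4, α4β4, α7). ACh 300 μM, 1 s pulses at 60 s intervals under frog saline perfusion. Peptide perfused to 1 μM, normalized to average of three control responses; higher concentrations by 5 min static bath. IC50 with 95% CI, n oocytes.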

[3] = target: Neuronal acetylcholine receptor; alpha2/beta2 (Homo sapiens, UniProt P17787+Q15822); experiment: Inhibition of human alpha2beta2 nAChR expressed in Xenopus laevis oocytes assessed as inhibition of acetylcholine-induced current response by two-electrode voltage-clamp method; format: cell-based, Oocyte; method in brief: as §1
Chain of Neuronal acetylcholine receptor; alpha2/beta2 (P17787 whole entry): as the sequence (P17787 whole entry, the tested form may be a part) above
Chain of Neuronal acetylcholine receptor; alpha2/beta2 (Q15822 whole entry): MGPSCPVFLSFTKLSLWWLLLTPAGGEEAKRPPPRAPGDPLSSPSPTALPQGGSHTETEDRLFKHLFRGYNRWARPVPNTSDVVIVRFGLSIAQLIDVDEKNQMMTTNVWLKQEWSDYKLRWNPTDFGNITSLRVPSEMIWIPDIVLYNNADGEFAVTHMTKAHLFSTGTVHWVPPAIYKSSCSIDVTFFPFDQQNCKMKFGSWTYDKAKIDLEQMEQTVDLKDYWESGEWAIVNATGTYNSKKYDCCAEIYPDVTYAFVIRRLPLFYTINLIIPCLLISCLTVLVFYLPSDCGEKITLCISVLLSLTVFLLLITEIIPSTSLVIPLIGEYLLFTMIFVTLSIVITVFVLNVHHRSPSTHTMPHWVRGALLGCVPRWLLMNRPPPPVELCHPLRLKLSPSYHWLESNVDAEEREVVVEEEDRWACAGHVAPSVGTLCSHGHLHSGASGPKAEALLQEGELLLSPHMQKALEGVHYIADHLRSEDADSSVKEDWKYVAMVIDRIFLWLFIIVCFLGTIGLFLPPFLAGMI

[4] = target: Neuronal acetylcholine receptor; alpha4/beta4 (Rattus norvegicus, UniProt P09483+P12392); format: cell-based, Oocyte
Chain of Neuronal acetylcholine receptor; alpha4/beta4 (P09483 whole entry): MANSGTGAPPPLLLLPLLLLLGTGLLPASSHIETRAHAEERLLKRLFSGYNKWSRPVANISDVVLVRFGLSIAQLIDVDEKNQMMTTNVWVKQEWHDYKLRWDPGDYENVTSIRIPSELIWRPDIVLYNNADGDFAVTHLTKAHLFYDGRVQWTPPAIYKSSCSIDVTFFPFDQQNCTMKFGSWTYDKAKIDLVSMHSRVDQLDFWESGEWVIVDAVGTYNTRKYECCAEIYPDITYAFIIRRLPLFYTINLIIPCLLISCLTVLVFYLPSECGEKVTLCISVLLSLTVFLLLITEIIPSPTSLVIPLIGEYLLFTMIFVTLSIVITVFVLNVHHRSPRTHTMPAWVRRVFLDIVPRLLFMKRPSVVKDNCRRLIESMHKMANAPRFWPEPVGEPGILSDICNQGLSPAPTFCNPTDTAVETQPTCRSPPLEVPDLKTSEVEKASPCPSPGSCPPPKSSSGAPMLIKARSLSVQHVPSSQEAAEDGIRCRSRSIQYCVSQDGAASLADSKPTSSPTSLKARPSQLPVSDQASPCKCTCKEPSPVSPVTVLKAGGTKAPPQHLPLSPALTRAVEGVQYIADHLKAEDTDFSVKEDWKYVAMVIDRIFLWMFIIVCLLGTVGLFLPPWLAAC
Chain of Neuronal acetylcholine receptor; alpha4/beta4 (P12392 whole entry): as the sequence (P12392 whole entry, the tested form may be a part) above

[5] = target: Neuronal acetylcholine receptor; alpha9/alpha10 (Homo sapiens) (UniProt Q9UGM1+Q9GZZ6); experiment: Inhibition of human alpha9alpha10 nAChR expressed in Xenopus laevis oocytes assessed as inhibition of acetylcholine-induced current response at 10 uM by two-electrode voltage-clamp method relative to control; format: cell-based; settings: Oocyte
Method in brief: (§2)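 Oocytes (stage IV–V) injected with equal-ratio cRNAs of cloned subunits; TEVC 1–5 days post-injection. ACh 100 μM for β2-containing and α9α10 subtypes, 1 s pulses every 60 s. Peptide 10 μM in 5 min static bath; response normalized to ACh response after 5 min control-saline bath; mean ± SD, n = 4.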

[6] = target: Neuronal acetylcholine receptor; alpha3/beta2 (Rattus norvegicus) (UniProt P04757+P12390); experiment: Inhibition of rat alpha3beta2 nAChR expressed in Xenopus laevis oocytes assessed as inhibition of acetylcholine-induced current response at 10 uM by two-electrode voltage-clamp method relative to control; format: cell-based; settings: Oocyte; method in brief: as §2
Homo sapiens = species: Homo sapiens; experiment: Selectivity ratio of IC50 for human alpha6/alpha3beta2beta3 nAChR to IC50 for human alpha6/alpha3beta4 nAChR
Method in brief: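 Ratio of each subtype's IC50, from TEVC inhibition of ACh-evoked currents in X. laevis oocytes, to the IC50 at the same species' α6/α3β4 nAChR; IC50 values with 95% CI, n = number of oocytes.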

Compound: CC[C@H](C)[C@@H]1NC(=O)[C@H](CCC(=O)O)NC(=O)[C@@H]2CCCN2C(=O)[C@H](Cc2cnc[nH]2)NC(=O)[C@H](CC(N)=O)NC(=O)[C@H](C(C)C)NC(=O)[C@H](CC(N)=O)NC(=O)[C@@H]2CSSC[C@H](NC(=O)CN)C(=O)N[C@@H](CSSC[C@@H](C(N)=O)NC1=O)C(=O)N[C@@H](CO)C(=O)N[C@@H](Cc1cnc[nH]1)C(=O)N1CCC[C@H]1C(=O)N[C@@H](C(C)C)C(=O)N2 (H-GCCSHPVCNVNHPEIC-NH2; disulfide 2-8, 3-16)
- IC50 [1]: > 10 µM
- IC50 [2]: > 10 µM
- IC50 [3]: > 10 µM
- IC50 [4]: > 10 µM
- inhibition [5]: 76%
- inhibition [6]: 94%
- Ratio IC50 (Homo sapiens): 675
